In brackets after ≈: the same amount, converted by molar mass. Activity calls are given as the source filed them. No cut-off for these calls is given here.
How the values were obtained:
Kocuria rhizophila = assay: Antibacterial activity against Micrococcus luteus ATCC 9341 after 18 hrs; format: functional; settings: for Activity: DC2201; for MIC: DC2201, 18 h
How it was run: (§1)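 Bacterial cells suspended in Mueller-Hinton broth at a final density of […]. Incubated aerobically with compounds in DMSO at 37 °C for 18 h, alongside DMSO-only blank cultures and an ofloxacin positive control. MIC taken as the lowest concentration giving complete inhibition of visible growth.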

[1] = test system: Staphylococcus epidermidis; assay: Antibacterial activity against Staphylococcus epidermidis ATCC 12228 after 18 hrs; format: functional, organism-based; how it was run: as §1
Escherichia coli = assay: Antibacterial activity against Escherichia coli ATCC 25922 after 18 hrs; format: functional, organism-based; how it was run: as §1
Shigella flexneri = assay: Antibacterial activity against Shigella flexneri ATCC 12022 after 18 hrs; format: functional, organism-based; how it was run: as §1
Staphylococcus aureus = assay: Antibacterial activity against Staphylococcus aureus ATCC 25923 after 18 hrs; format: functional, organism-based; how it was run: as §1
Nannizzia gypsea = assay: Antifungal activity against Microsporum gypseum ATCC 14683 after 48 hrs; format: functional, organism-based
How it was run: (§2)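 Fungi grown in Sabouraud dextrose broth with compounds for 48 h at 37 °C. Blank cultures received a limited amount of DMSO. Amphotericin B, dissolved in DMSO, served as the positive control.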

Saccharomyces = assay: Antifungal activity against Saccharomyces sake ATCC 26421 after 48 hrs; format: functional, organism-based; how it was run: as §2
Trichophyton rubrum = assay: Antifungal activity against Trichophyton rubrum ATCC 10218 after 48 hrs; format: functional, organism-based; how it was run: as §2
Pseudomonas aeruginosa = assay: Antibacterial activity against Pseudomonas aeruginosa ATCC 14502 after 18 hrs; format: functional, organism-based; how it was run: as §1
Bacillus subtilis = assay: Antibacterial activity against Bacillus subtilis ATCC 6633 after 18 hrs; format: functional, organism-based; how it was run: as §1
Candida albicans = assay: Antifungal activity against Candida albicans ATCC 1600 after 48 hrs; format: functional, organism-based; how it was run: as §2

Compound | Activity (Kocuria rhizophila) | Activity [1] | Activity (Escherichia coli) | Activity (Shigella flexneri) | Activity (Staphylococcus aureus) | Activity (Nannizzia gypsea) | Activity (Saccharomyces) | Activity (Trichophyton rubrum) | Activity (Pseudomonas aeruginosa) | Activity (Bacillus subtilis) | Activity (Candida albicans) | MIC (Kocuria rhizophila)
COC(=O)C[C@H]1C(C)(C)[C@H](OC(=O)C(C)C)[C@@H]2C=C3[C@H]([C@H](OC(C)=O)C[C@]4(C)[C@H]3CC(=O)O[C@H]4c3ccoc3)[C@@]1(C)C2=O | inactive | inactive | inactive | inactive | inactive | inactive | inactive | inactive | inactive | inactive | inactive | –
C=C1C2=CC(=O)O[C@@H](c3ccoc3)[C@]2(C)CC[C@@H]1[C@@]1(C)[C@@H](O)CC(=O)C(C)(C)[C@@H]1CC(=O)OC | inactive | inactive | inactive | inactive | inactive | inactive | inactive | inactive | inactive | inactive | inactive | –
COC(=O)C[C@H]1C(C)(C)[C@H](OC(=O)C(C)C)[C@]2(O)C=C3C4=CC(=O)O[C@@H](c5ccoc5)[C@]4(C)CC[C@@H]3[C@@]1(C)C2=O | inactive | inactive | inactive | inactive | inactive | inactive | inactive | inactive | inactive | inactive | inactive | –
COC(=O)C[C@H]1C(C)(C)[C@H](OC(C)=O)[C@]2(O)CC3=C4[C@@H](O)C(=O)O[C@@H](c5ccoc5)[C@]4(C)CC[C@@H]3[C@@]1(C)C2=O | inactive | inactive | inactive | inactive | inactive | inactive | inactive | inactive | inactive | inactive | inactive | –
CC1(C)C(=O)C=C[C@]2(C)[C@H]3CC[C@@]4(C)[C@H](c5ccoc5)OC(=O)[C@H]5O[C@]54[C@]3(C)C(=O)C[C@@H]12 | inactive | inactive | inactive | inactive | inactive | inactive | inactive | inactive | inactive | inactive | inactive | –
COC(=O)C[C@H]1C(C)(C)[C@H](OC(C)=O)[C@]2(O)C=C3C4=CC(=O)O[C@@H](c5ccoc5)[C@]4(C)CC[C@@H]3[C@@]1(C)C2=O | inactive | inactive | inactive | inactive | inactive | inactive | inactive | inactive | inactive | inactive | inactive | –
COC(=O)C[C@H]1C(C)(C)[C@@H](OC(C)=O)[C@@H]2CC3=C4CC(=O)O[C@@H](c5ccoc5)[C@]4(C)CC[C@@H]3[C@@]1(C)C2=O | inactive | inactive | inactive | inactive | inactive | inactive | inactive | inactive | inactive | inactive | inactive | –
CC1COc2c(N3CCN(C)CC3)c(F)cc3c(=O)c(C(=O)O)cn1c23 (stereo not drawn) [OFLOXACIN] | – | – | – | – | – | – | – | – | – | – | – | 1.56 µg/mL (≈ 4.32 µM)
COC(=O)C[C@H]1C(C)(C)C(=O)[C@@H]2CC3C4=CC(=O)O[C@@H](c5ccoc5)[C@]4(C)CC[C@@H]3[C@@]1(C)C2=O (stereo partly drawn) | inactive | inactive | inactive | inactive | inactive | inactive | inactive | inactive | inactive | inactive | inactive | –
CC(=O)O[C@H]1C[C@@H](O)C(C)(C)[C@@H]2C[C@@H](OC(C)=O)[C@]3(C)[C@H](CC[C@@]4(C)[C@H](c5ccoc5)OC(=O)[C@H]5O[C@@]534)[C@@]12C | inactive | inactive | inactive | inactive | inactive | inactive | inactive | inactive | inactive | inactive | inactive | –
CC(=O)O[C@@H]1C[C@H](O)[C@]2(C)[C@H]3CC[C@@]4(C)[C@H](c5ccoc5)OC(=O)[C@H]5O[C@]54[C@]3(C)[C@H](OC(C)=O)C[C@H]2C1(C)C | inactive | inactive | inactive | inactive | inactive | inactive | inactive | inactive | inactive | inactive | inactive | –
C/C=C(\C)C(=O)O[C@H]1C(C)(C)[C@H](CC(=O)OC)[C@]2(C)C(=O)[C@@]1(O)C=C1C3=CC(=O)O[C@@H](c4ccoc4)[C@]3(C)CC[C@@H]12 | inactive | inactive | inactive | inactive | inactive | inactive | inactive | inactive | inactive | inactive | inactive | –
C/C=C(\C)C(=O)O[C@H]1C(C)(C)[C@H](CC(=O)OC)[C@]2(C)C(=O)[C@@]1(O)CC1=C3[C@@H](O)C(=O)O[C@@H](c4ccoc4)[C@]3(C)CC[C@@H]12 | inactive | inactive | inactive | inactive | inactive | inactive | inactive | inactive | inactive | inactive | inactive | –
CC(=O)O[C@H]1C[C@@H](OC(C)=O)C(C)(C)[C@@H]2C[C@@H](OC(C)=O)[C@]3(C)[C@H](CC[C@@]4(C)[C@H](c5ccoc5)OC(=O)[C@H]5O[C@@]534)[C@@]12C | inactive | inactive | inactive | inactive | inactive | inactive | inactive | inactive | inactive | inactive | inactive | –
CC(=O)O[C@H]1C[C@@H](O)C(C)(C)[C@@H]2C[C@@H](O)[C@]3(C)[C@H](CC[C@@]4(C)[C@H](c5ccoc5)OC(=O)[C@H]5O[C@@]534)[C@@]12C | inactive | inactive | inactive | inactive | inactive | inactive | inactive | inactive | inactive | inactive | inactive | –
COC(=O)C[C@H]1C(C)(C)C(=O)[C@@H]2CC3=C4CC(=O)O[C@@H](c5ccoc5)[C@]4(C)CC[C@@H]3[C@@]1(C)C2=O | inactive | inactive | inactive | inactive | inactive | inactive | inactive | inactive | inactive | inactive | inactive | –
COC(=O)C[C@H]1C(C)(C)[C@H](OC(=O)C(C)C)[C@]2(O)CC3=C4CC(=O)O[C@@H](c5ccoc5)[C@]4(C)CC[C@@H]3[C@@]1(C)C2=O | – | inactive | inactive | inactive | inactive | inactive | inactive | inactive | inactive | inactive | inactive | 50 µg/mL (≈ 89.8 µM)
C=C1[C@@H]2CC[C@@]3(C)[C@H](c4ccoc4)OC(=O)C[C@]13O[C@H]1CC(=O)C(C)(C)[C@H](C(O)C(=O)OC)[C@]12C (stereo partly drawn) | inactive | inactive | inactive | inactive | inactive | inactive | inactive | inactive | inactive | inactive | inactive | –
